Data from ChEMBL document CHEMBL4052804, “Design and synthesis of piperazine acetate podophyllotoxin ester derivatives targeting tubulin depolymerization as new anticancer agents” (Bioorg Med Chem Lett, 2017).
Active and inactive are the calls of the source. The calls are words filed in the database; no cut-off is given here.

How the values were obtained:
MCF7 [1] = experiment: Cell cycle arrest in human MCF7 cells assessed as accumulation at S phase at 0.6 uM after 4 hrs by propidium iodide staining based flow cytometric method (reference value: 29.55 to 32.22%); assay type: functional
MCF7 [2] = experiment: Cell cycle arrest in human MCF7 cells assessed as accumulation at G1 phase at 0.6 uM after 4 hrs by propidium iodide staining based flow cytometric method (reference value: 60.19 to 60.87%); assay type: functional
MCF7 [3] = experiment: Induction of apoptosis in human MCF7 cells assessed as viable cells at 8 uM after 24 hrs by Annexin-V-FITC/propidium iodide staining based flow cytometric method (reference value: 91.6 to 92.7%); assay type: functional; conditions: MCF7, 24 h, read-out: Activity
MCF7 [4] = experiment: Cytotoxicity against human MCF7 cells after 24 hrs by MTT assay; assay type: functional, cell-based; conditions: MCF7, 24 h
Method in brief: (§1)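 In vitro antiproliferative screen by MTT assay against human MCF-7 breast, HeLa cervical, A549 lung adenocarcinoma and HepG-2 hepatoma cells. Output is the IC50.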

MCF7 [5] = experiment: Induction of apoptosis in human MCF7 cells assessed as viable cells at 12 uM after 24 hrs by Annexin-V-FITC/propidium iodide staining based flow cytometric method (reference value: 91.6 to 92.7%); assay type: functional; conditions: MCF7, 24 h, read-out: Activity
MCF7 [6] = experiment: Induction of apoptosis in human MCF7 cells assessed as late apoptotic cells at 12 uM after 24 hrs by Annexin-V-FITC/propidium iodide staining based flow cytometric method (reference value: 2 to 3.7%); assay type: functional
HepG2 = experiment: Cytotoxicity against human HepG2 cells after 24 hrs by MTT assay; assay type: functional, cell-based; conditions: HepG2, 24 h; method in brief: as §1
MCF7 [7] = experiment: Induction of apoptosis in human MCF7 cells assessed as late apoptotic cells at 4 uM after 24 hrs by Annexin-V-FITC/propidium iodide staining based flow cytometric method (reference value: 2 to 3.7%); assay type: functional
MCF7 [8] = experiment: Cell cycle arrest in human MCF7 cells assessed as accumulation at G1 phase at 0.3 uM after 12 hrs by propidium iodide staining based flow cytometric method (reference value: 58.69 to 62.23%); assay type: functional
MCF7 [9] = experiment: Induction of apoptosis in human MCF7 cells assessed as viable cells at 4 uM after 24 hrs by Annexin-V-FITC/propidium iodide staining based flow cytometric method (reference value: 91.6 to 92.7%); assay type: functional; conditions: MCF7, 24 h, read-out: Activity
MCF7 [10] = experiment: Cell cycle arrest in human MCF7 cells assessed as accumulation at G1 phase at 0.6 uM after 16 hrs by propidium iodide staining based flow cytometric method (reference value: 60.19 to 60.87%); assay type: functional
MCF7 [11] = experiment: Down regulation of cyclin D1 expression in human MCF7 cells at 0.5 to 2 uM after 24 hrs by Western blot analysis; assay type: functional, cell-based
MCF7 [12] = experiment: Induction of apoptosis in human MCF7 cells assessed as necrotic cells at 4 uM after 24 hrs by Annexin-V-FITC/propidium iodide staining based flow cytometric method (reference value: 2.35 to 2.49%); assay type: functional
MCF7 [13] = experiment: Induction of apoptosis in human MCF7 cells assessed as late apoptotic cells at 8 uM after 24 hrs by Annexin-V-FITC/propidium iodide staining based flow cytometric method (reference value: 2 to 3.7%); assay type: functional
MCF7 [14] = experiment: Cell cycle arrest in human MCF7 cells assessed as accumulation at G2/M phase at 0.6 uM after 4 hrs by propidium iodide staining based flow cytometric method (reference value: 7.59 to 9.58%); assay type: functional
MCF7 [15] = experiment: Cell cycle arrest in human MCF7 cells assessed as accumulation at G1 phase at 0.6 uM after 8 hrs by propidium iodide staining based flow cytometric method (reference value: 60.19 to 60.87%); assay type: functional
MCF7 [16] = experiment: Induction of apoptosis in human MCF7 cells assessed as early apoptotic cells at 2 uM after 24 hrs by Annexin-V-FITC/propidium iodide staining based flow cytometric method (reference value: 2.36 to 2.86%); assay type: functional
MCF7 [17] = experiment: Induction of apoptosis in human MCF7 cells assessed as necrotic cells at 12 uM after 24 hrs by Annexin-V-FITC/propidium iodide staining based flow cytometric method (reference value: 2.35 to 2.49%); assay type: functional
MCF7 [18] = experiment: Upregulation of CDK1 expression in human MCF7 cells at 0.5 to 2 uM after 24 hrs by Western blot analysis; assay type: functional, cell-based
MCF7 [19] = experiment: Cell cycle arrest in human MCF7 cells assessed as accumulation at G2/M phase at 0.6 uM after 12 hrs by propidium iodide staining based flow cytometric method (reference value: 5.43 to 13.68%); assay type: functional
MCF7 [20] = experiment: Cell cycle arrest in human MCF7 cells assessed as accumulation at S phase at 0.9 uM after 12 hrs by propidium iodide staining based flow cytometric method (reference value: 27.63 to 32.34%); assay type: functional
MCF7 [21] = experiment: Cell cycle arrest in human MCF7 cells assessed as accumulation at S phase at 0.6 uM after 12 hrs by propidium iodide staining based flow cytometric method (reference value: 27.63 to 32.34%); assay type: functional
HeLa = experiment: Cytotoxicity against human HeLa cells after 24 hrs by MTT assay; assay type: functional, cell-based; method in brief: as §1
MCF7 [22] = experiment: Induction of apoptosis in human MCF7 cells assessed as necrotic cells at 8 uM after 24 hrs by Annexin-V-FITC/propidium iodide staining based flow cytometric method (reference value: 2.35 to 2.49%); assay type: functional
MCF7 [23] = experiment: Cell cycle arrest in human MCF7 cells assessed as accumulation at G2/M phase at 0.3 uM after 12 hrs by propidium iodide staining based flow cytometric method (reference value: 5.43 to 13.68%); assay type: functional
MCF7 [24] = experiment: Induction of apoptosis in human MCF7 cells assessed as necrotic cells at 2 uM after 24 hrs by Annexin-V-FITC/propidium iodide staining based flow cytometric method (reference value: 2.35 to 2.49%); assay type: functional
MCF7 [25] = experiment: Induction of apoptosis in human MCF7 cells assessed as viable cells at 2 uM after 24 hrs by Annexin-V-FITC/propidium iodide staining based flow cytometric method (reference value: 91.6 to 92.7%); assay type: functional; conditions: MCF7, 24 h, read-out: Activity
MCF7 [26] = experiment: Down regulation of cyclin A expression in human MCF7 cells at 0.5 to 2 uM after 24 hrs by Western blot analysis; assay type: functional, cell-based
A549 = experiment: Cytotoxicity against human A549 cells after 24 hrs by MTT assay; assay type: functional, cell-based; conditions: A549, 24 h; method in brief: as §1
MCF7 [27] = experiment: Induction of apoptosis in human MCF7 cells assessed as early apoptotic cells at 4 uM after 24 hrs by Annexin-V-FITC/propidium iodide staining based flow cytometric method (reference value: 2.36 to 2.86%); assay type: functional
MCF7 [28] = experiment: Cell cycle arrest in human MCF7 cells assessed as accumulation at G2/M phase at 0.9 uM after 12 hrs by propidium iodide staining based flow cytometric method (reference value: 5.43 to 13.68%); assay type: functional
MCF7 [29] = experiment: Cell cycle arrest in human MCF7 cells assessed as accumulation at S phase at 0.3 uM after 12 hrs by propidium iodide staining based flow cytometric method (reference value: 27.63 to 32.34%); assay type: functional
MCF7 [30] = experiment: Cell cycle arrest in human MCF7 cells assessed as accumulation at G1 phase at 0.6 uM after 12 hrs by propidium iodide staining based flow cytometric method (reference value: 58.69 to 62.23%); assay type: functional
MCF7 [31] = experiment: Induction of apoptosis in human MCF7 cells assessed as early apoptotic cells at 12 uM after 24 hrs by Annexin-V-FITC/propidium iodide staining based flow cytometric method (reference value: 2.36 to 2.86%); assay type: functional

Work on COc1cc([C@@H]2c3cc4c(cc3[C@H](OC(=O)CN3CCN(c5ccc(Cl)c(Cl)c5)CC3)[C@H]3COC(=O)[C@H]23)OCO4)cc(OC)c1OC yielded an Activity (MCF7 [1]) of 23.99%, an Activity (MCF7 [2]) of 46.58% and a viability at 8 µM (MCF7 [3]) of 67.9%. The IC50 (MCF7 [4]) was 2.78 µM, the viability at 12 µM (MCF7 [5]) was 55.2% and the Activity (MCF7 [6]) was 20.4%. For the same compound, the IC50 (HepG2) was 7.93 µM, the Activity (MCF7 [7]) was 10.5% and the Activity (MCF7 [8]) was 38.07%. For the same compound, the viability at 4 µM (MCF7 [9]) was 72.4%, the Activity (MCF7 [10]) was 8.51% and the Activity (MCF7 [11]) was “Active”. It also gave an Activity (MCF7 [12]) of 5.64%, an Activity (MCF7 [13]) of 14% and an Activity (MCF7 [14]) of 29.43%. The Activity (MCF7 [15]) was 29.54%, the Activity (MCF7 [16]) was 10.1% and the Activity (MCF7 [17]) was 6.91%. For the same compound, the Activity (MCF7 [18]) was “Active”, the Activity (MCF7 [19]) was 60.98 - 69.25% and the Activity (MCF7 [20]) was 10.65%. The Activity (MCF7 [21]) was 4.21 - 20.78%, the IC50 (HeLa) was 5.1 µM and the Activity (MCF7 [22]) was 3.45%. For the same compound, the Activity (MCF7 [23]) was 37.72%, the Activity (MCF7 [24]) was 2.61% and the viability at 2 µM (MCF7 [25]) was 81.2%. For the same compound, the Activity (MCF7 [26]) was “Active”, the IC50 (A549) was 6.32 µM and the Activity (MCF7 [27]) was 11.4%. The Activity (MCF7 [28]) was 81.03%, the Activity (MCF7 [29]) was 24.21% and the Activity (MCF7 [30]) was 18.24 - 26.54%. It also gave an Activity (MCF7 [31]) of 17.5%.
